Measurements as given in ChEMBL document CHEMBL2176942 (J Med Chem, 2012).
One block for each compound: values may come before it.

Columns and labels:
[1] = Permeability across human Caco2 cells at pH 7.4; type: ADME, cell-based; conditions: Caco-2, pH 7.4, read-out: permeability
Summary of the method: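 Caco-2 permeability run without BSA, with both chambers at pH 7.4; values are the average of at least two determinations.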

in vitro [2] = conditions: human
Liver microsomes [3] = experiment: Drug metabolism in rat liver microsomes assessed as formation of metabolite 3-(4-(2-(3-(3-hydroxycyclohexyl)-1-methyl-2-(pyridin-2-yl)-1H-indole-6-carboxamido)-2-methylpropanamido)phenyl)acrylic acid incubated for 30 mins by HPLC/MS method; type: ADME, Microsome; conditions: 0.5 h
Liver microsomes [4] = experiment: Drug metabolism in human liver microsomes assessed as formation of metabolite 3-(4-(2-(3-(3-hydroxycyclohexyl)-1-methyl-2-(pyridin-2-yl)-1H-indole-6-carboxamido)-2-methylpropanamido)phenyl)acrylic acid incubated for 30 mins by HPLC/MS method; type: ADME, Microsome; conditions: 0.5 h
in vitro [5] = conditions: rat
[6] = Cmax in rat at 10 mg/kg, po; type: ADME, organism-based; parameters: dose 10 mg/kg, route oral; conditions: in vivo
Summary of the method: (§1)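 Rats starved overnight, then given 10 mg/kg po as a suspension in 0.3% Tween-80 and 0.5% Methocel, or 2 mg/kg iv in 70% PEG400. Plasma was solid-phase extracted and assayed by HPLC-UV (LOQ 6 ng/mL, calibration in blank plasma). Parameters were derived by noncompartmental analysis.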

[7] = Oral bioavailability in dog; type: ADME, organism-based, Canis lupus familiaris; conditions: in vivo
Summary of the method: (§2)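 Dogs starved overnight, then dosed 2 mg/kg iv in 70% PEG400 or 10 mg/kg orally as a suspension in 0.3% Tween-80/0.5% Methocel. Plasma was extracted by solid phase and quantified by HPLC with UV diode-array detection (LOQ 6 ng/mL). Parameters came from noncompartmental analysis.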

[8] = Half life in dog at 2 mg/kg, iv; type: ADME, organism-based, Canis lupus familiaris; parameters: dose 2 mg/kg, route intravenous; conditions: in vivo; summary of the method: as §2
[9] = Clearance in dog at 2 mg/kg, iv; type: ADME, organism-based, Canis lupus familiaris; parameters: dose 2 mg/kg, route intravenous; conditions: in vivo
[10] = Volume of distribution at steady state in dog at 2 mg/kg, iv; type: ADME, organism-based, Canis lupus familiaris; parameters: dose 2 mg/kg, route intravenous; conditions: in vivo, read-out: Vdss; summary of the method: as §2
[11] = Mean residence time in dog at 10 mg/kg, po; type: ADME, organism-based, Canis lupus familiaris; parameters: dose 10 mg/kg, route oral; conditions: in vivo; summary of the method: as §2
[12] = AUC in dog at 10 mg/kg, po; type: ADME, organism-based, Canis lupus familiaris; parameters: dose 10 mg/kg, route oral; conditions: plasma
Summary of the method: (§3)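 Fasted overnight, then dosed orally at 10 mg/kg as a suspension in 0.3% Tween-80 and 0.5% Methocel. Blood kept on ice and centrifuged at 4 °C; plasma stored at about −20 °C. Solid-phase extraction, then HPLC with UV diode-array detection (200–400 nm) quantified by peak height against blank-plasma standards (LOQ 6 ng/mL). AUC from noncompartmental analysis.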

[13] = Cmax in dog at 10 mg/kg, po; type: ADME, organism-based, Canis lupus familiaris; parameters: dose 10 mg/kg, route oral; conditions: in vivo
[14] = Half life in rat at 2 mg/kg, iv; type: ADME, organism-based; parameters: dose 2 mg/kg, route intravenous; conditions: in vivo; summary of the method: as §1
[15] = Oral bioavailability in rat; type: ADME, organism-based; conditions: in vivo; summary of the method: as §1
[16] = Volume of distribution at steady state in rat at 2 mg/kg, iv; type: ADME, organism-based; parameters: dose 2 mg/kg, route intravenous; conditions: in vivo, read-out: Vdss; summary of the method: as §1
[17] = Clearance in rat at 2 mg/kg, iv; type: ADME, organism-based; parameters: dose 2 mg/kg, route intravenous; conditions: in vivo
[18] = AUC in rat at 10 mg/kg, po; type: ADME, organism-based; parameters: dose 10 mg/kg, route oral; conditions: plasma; summary of the method: as §1
[19] = Mean residence time in rat at 10 mg/kg, po; type: ADME, organism-based; parameters: dose 10 mg/kg, route oral; conditions: in vivo; summary of the method: as §1
[20] = Oral bioavailability rhesus monkey; type: ADME, organism-based, Macaca mulatta; conditions: in vivo
Summary of the method: (§4)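 Rhesus monkeys fasted overnight, then dosed iv at 2 mg/kg in 70% PEG400 or orally at 10 mg/kg as a suspension in 0.3% Tween-80 and 0.5% Methocel. Plasma was kept frozen at about −20 °C, extracted by solid-phase extraction and assayed by HPLC-UV against blank-plasma standards (LOQ 6 ng/mL). Parameters came from noncompartmental analysis.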

[21] = Half life in rhesus monkey at 2 mg/kg, iv; type: ADME, organism-based, Macaca mulatta; parameters: dose 2 mg/kg, route intravenous; conditions: in vivo; summary of the method: as §4
[22] = Volume of distribution at steady state in rhesus monkey at 2 mg/kg, iv; type: ADME, organism-based, Macaca mulatta; parameters: dose 2 mg/kg, route intravenous; conditions: in vivo, read-out: Vdss; summary of the method: as §4
[23] = Mean residence time in rhesus monkey at 10 mg/kg, po; type: ADME, organism-based, Macaca mulatta; parameters: dose 10 mg/kg, route oral; conditions: in vivo; summary of the method: as §4
[24] = AUC in rhesus monkey at 10 mg/kg, po; type: ADME, organism-based, Macaca mulatta; parameters: dose 10 mg/kg, route oral; conditions: plasma; summary of the method: as §3
[25] = Cmax in rhesus monkey at 10 mg/kg, po; type: ADME, organism-based, Macaca mulatta; parameters: dose 10 mg/kg, route oral; conditions: in vivo; summary of the method: as §4

Papp [1]: 1.8 ×10⁻⁶ cm/s | half-life (in vitro [2]; microsomes): 3.93 h
SMILES: Cn1c(-c2ccc(Cl)cn2)c(C2CCCC2)c2ccc(C(=O)NC(C)(C)C(=O)Nc3ccc(/C=C/C(=O)O)cc3)cc21

Drug metabolism (Liver microsomes [3]): Active | Drug metabolism (Liver microsomes [4]): Active
SMILES: Cn1c(-c2ccccn2)c(C2CCCCC2)c2ccc(C(=O)NC(C)(C)C(=O)Nc3ccc(/C=C/C(=O)O)cc3)cc21

Papp [1]: 1.5 ×10⁻⁶ cm/s | half-life (in vitro [2]; liver microsomes): 1.58 h | half-life (in vitro [5]; liver microsomes): 1.02 h
SMILES: COc1ccc(-c2c(C3CCCC3)c3ccc(C(=O)NC4(C(=O)Nc5ccc(/C=C/C(=O)O)cc5)CCC4)cc3n2C)cn1

Papp [1]: 12.6 ×10⁻⁶ cm/s | half-life (in vitro [2]; microsomes): 1.6 h | half-life (in vitro [5]; microsomes): 0.317 h
SMILES: Cn1c(-c2ccccn2)c(C2CCCC2)c2ccc(C(=O)NC3(C(=O)Nc4ccc(/C=C/C(=O)O)cc4)CCCC3)cc21

Papp [1]: 2.9 ×10⁻⁶ cm/s | half-life (in vitro [2]; liver microsomes): 1.87 h | half-life (in vitro [5]; liver microsomes): 1.15 h
SMILES: Cn1c(-c2ccncc2)c(C2CCCC2)c2ccc(C(=O)NC3(C(=O)Nc4ccc(/C=C/C(=O)O)cc4)CCC3)cc21

Cmax [6]: 0.09 µM | Papp [1]: 2.9 ×10⁻⁶ cm/s | half-life (in vitro [2]; microsomes): > 5 h
SMILES: CN1CC[C@@](NC(=O)c2ccc3c(C4CCCC4)c(-c4cccc(N)n4)n(C)c3c2)(C(=O)Nc2ccc(/C=C/C(=O)O)cc2)C1

bioavailability [7]: 54% | half-life [8]: 1.6 h | clearance [9]: 4.3 mL/min/kg | Vd [10]: 0.75 L/kg | MRT [11]: 3.9 h | AUC [12]: 37.4 µM·h | Cmax [13]: 10.9 µM | half-life [14]: 2.2 h | bioavailability [15]: 41% | Vd [16]: 0.58 L/kg | clearance [17]: 6.8 mL/min/kg | AUC [18]: 17.7 µM·h | MRT [19]: 2.4 h | Cmax [6]: 7.8 µM | Papp [1]: 10 ×10⁻⁶ cm/s | half-life (in vitro [2]; liver microsomes): 1.6 h | half-life (in vitro [5]; liver microsomes): 0.933 h
SMILES: Cn1c(-c2cnccn2)c(C2CCCC2)c2ccc(C(=O)NC3(C(=O)Nc4ccc(/C=C/C(=O)O)cc4)CCC3)cc21

AUC [18]: 8.4 µM·h | MRT [19]: 3.4 h | Cmax [6]: 3.7 µM | Papp [1]: 1.8 ×10⁻⁶ cm/s | half-life (in vitro [2]; liver microsomes): > 5 h | half-life (in vitro [5]; liver microsomes): 1.03 h
SMILES: Cn1c(-c2cccc(N)n2)c(C2CCCC2)c2ccc(C(=O)NC3(C(=O)Nc4ccc(/C=C/C(=O)O)cc4)CCC3)cc21

half-life (in vitro [2]; liver microsomes): > 5 h
SMILES: Cn1c(-c2ccc(Cl)cn2)c(C2CCCC2)c2ccc(C(=O)NC3(C(=O)Nc4ccc(/C=C/C(=O)O)cc4)CCCC3)cc21

Papp [1]: 7.5 ×10⁻⁶ cm/s | half-life (in vitro [2]; microsomes): 2.7 h
SMILES: Cn1c(-c2ccoc2)c(C2CCCC2)c2ccc(C(=O)NC3(C(=O)Nc4ccc(/C=C/C(=O)O)cc4)CCC3)cc21

bioavailability [7]: 64% | bioavailability [20]: 70% | half-life [21]: 1.7 h | half-life [8]: 4.3 h | Vd [22]: 0.7 L/kg | Vd [10]: 0.54 L/kg | MRT [23]: 2.9 h | MRT [11]: 5.4 h | AUC [24]: 20.5 µM·h | AUC [12]: 99 µM·h | Cmax [25]: 6.4 µM | half-life [14]: 1.5 h | bioavailability [15]: 59% | Vd [16]: 0.48 L/kg | AUC [18]: 22.7 µM·h | MRT [19]: 4.1 h | Cmax [6]: 7.5 µM | Papp [1]: 11.2 ×10⁻⁶ cm/s | half-life (in vitro [2]; microsomes): 1.42 h | half-life (in vitro [5]; microsomes): 0.517 h
SMILES: Cn1c(-c2ccccn2)c(C2CCCC2)c2ccc(C(=O)NC3(C(=O)Nc4ccc(/C=C/C(=O)O)cc4)CCC3)cc21 [BILB-1941]

half-life (in vitro [2]; liver microsomes): 2.78 h
SMILES: Cn1c(-c2ccc(F)cn2)c(C2CCCC2)c2ccc(C(=O)NC3(C(=O)Nc4ccc(/C=C/C(=O)O)cc4)CCC3)cc21

Papp [1]: 6.9 ×10⁻⁶ cm/s | half-life (in vitro [2]; microsomes): 0.883 h | half-life (in vitro [5]; microsomes): 0.4 h
SMILES: Cc1ccc(-c2c(C3CCCC3)c3ccc(C(=O)NC4(C(=O)Nc5ccc(/C=C/C(=O)O)cc5)CCC4)cc3n2C)nc1

Papp [1]: 0.8 ×10⁻⁶ cm/s | half-life (in vitro [2]; liver microsomes): 1.78 h
SMILES: Cn1c(-c2ccncc2)c(C2CCCC2)c2ccc(C(=O)NC3(C(=O)Nc4ccc(/C=C/C(=O)O)cc4)CCCC3)cc21

half-life (in vitro [2]; liver microsomes): > 5 h | half-life (in vitro [5]; liver microsomes): > 5 h
SMILES: Cn1c(-c2ccc(Cl)cc2)c(C2CCCC2)c2ccc(C(=O)NC3(C(=O)Nc4ccc(/C=C/C(=O)O)cc4)CCC3)cc21

half-life [14]: 1.7 h | bioavailability [15]: 46% | Vd [16]: 1.3 L/kg | clearance [17]: 18.2 mL/min/kg | AUC [18]: 7.2 µM·h | MRT [19]: 1.7 h | Cmax [6]: 6.4 µM | Papp [1]: 6.5 ×10⁻⁶ cm/s
SMILES: Cn1c(-c2ccccn2)c(C2CCCC2)c2ccc(C(=O)NC(C)(C)C(=O)Nc3ccc(/C=C/C(=O)O)cc3)cc21
